# From ChEMBL document CHEMBL1132962, “1,2-Dibenzamidobenzene inhibitors of human factor Xa” (J Med Chem, 2000)
# Columns and labels:
# [1] = molecular target: Prothrombin (Homo sapiens) (UniProt P00734); experiment: Apparent association constant against Coagulation factor II
# Outline: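 Human α-thrombin, 5.9 nM, with chromogenic substrate Bz-Phe-Val-Arg-pNA at 0.2 mM. Uses the same general protocol as the fXa assay: pNA release read at 405 nm, with inhibitors auto-diluted in triplicate. Apparent Kass = [Eb]/[Ef][Io−Ib] at concentrations giving 20–80% inhibition. Values are mean ± SD when n≥3 and the average when n=2.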
# [2] = molecular target: Coagulation factor X (Homo sapiens) (UniProt P00742); experiment: Apparent association constant against coagulation factor X
# Outline: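 Purchased human fXa, 3.2 nM final, in buffer of 0.06 M tris, 0.3 M NaCl, pH 7.4, with 1 mg/mL HSA in the enzyme diluent. Inhibitor is added in MeOH at 4–8 concentrations in triplicate, then Bz-Ile-Glu-Gly-Arg-pNA (0.3 mM stock in water) starts the reaction. Hydrolysis is read at 405 nm. Free and bound enzyme come from standard curves. Apparent Kass = [Eb]/[Ef][Io−Ib] at 20–80% inhibition.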
# Coagulation factor X (Homo sapiens), sequence (P00742 41-179 limits assumed): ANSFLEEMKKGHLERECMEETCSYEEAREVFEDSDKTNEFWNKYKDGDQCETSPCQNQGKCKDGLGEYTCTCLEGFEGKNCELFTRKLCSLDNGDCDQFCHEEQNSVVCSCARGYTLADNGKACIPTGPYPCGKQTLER
# Coagulation factor X (Homo sapiens), sequence (P00742 235-488 limits assumed): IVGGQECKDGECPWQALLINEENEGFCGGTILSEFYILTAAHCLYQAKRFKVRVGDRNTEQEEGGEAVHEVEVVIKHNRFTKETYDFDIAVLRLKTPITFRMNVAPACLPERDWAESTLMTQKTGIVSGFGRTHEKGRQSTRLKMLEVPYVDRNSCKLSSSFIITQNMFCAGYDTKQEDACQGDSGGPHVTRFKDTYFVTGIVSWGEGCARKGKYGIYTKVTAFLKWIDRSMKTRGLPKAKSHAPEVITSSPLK
K ass [1],K ass [2],Compound
40000 l M-1,2.68e+06 l M-1,CCc1ccc(C(=O)Nc2cc(O)ccc2NC(=O)c2ccc(OC)cc2)cc1
0 l M-1,430000 l M-1,COc1ccc(C(=O)Nc2ccccc2NC(=O)c2ccc([S+](C)[O-])cc2)cc1 (stereo not drawn)
0 l M-1,290000 l M-1,COc1ccc(C(=O)Nc2ccccc2NC(=O)c2ccc(Oc3ccccc3)cc2)cc1
20000 l M-1,520000 l M-1,COc1ccc(C(=O)Nc2ccccc2NC(=O)c2ccc(OC)cc2OC)cc1
0 l M-1,80000 l M-1,CCCCOc1ccc(C(=O)Nc2ccccc2NC(=O)c2ccc(OC)cc2)cc1
80000 l M-1,4.91e+06 l M-1,COc1ccc(C(=O)Nc2ccccc2NC(=O)c2ccc(C(C)C)cc2)cc1
50000 l M-1,7.31e+06 l M-1,COc1ccc(C(=O)Nc2ccccc2NC(=O)c2ccc(C(C)(C)C)cc2)cc1
0 l M-1,1.1e+06 l M-1,COc1ccc(C(=O)Nc2ccccc2NC(=O)c2ccc(-c3ccccc3)cc2)cc1
0 l M-1,20000 l M-1,COc1ccc(C(=O)Nc2ccccc2N(C)C(=O)c2ccc(OC)cc2)cc1
0 l M-1,660000 l M-1,COc1ccc(C(=O)Nc2ccccc2NC(=O)c2ccc(S(=O)(=O)N(C)C)cc2)cc1
,1.25e+06 l M-1,COc1ccc(C(=O)Nc2ccc(OC)cc2NC(=O)c2ccc(OC)cc2)cc1
20000 l M-1,840000 l M-1,COc1ccc(C(=O)Nc2ccccc2NC(=O)c2ccc(OC)cc2)cc1
0 l M-1,530000 l M-1,COc1ccc(C(=O)Nc2ccccc2NC(=O)c2ccc(S(C)(=O)=O)cc2)cc1
50000 l M-1,1.69e+07 l M-1,COc1ccc(C(=O)Nc2ccccc2NC(=O)c2ccc(N(C)C)cc2)cc1
20000 l M-1,640000 l M-1,COc1ccc(C(=O)Nc2ccc(O)cc2NC(=O)c2ccc(OC)cc2)cc1
20000 l M-1,2.35e+06 l M-1,COc1ccc(C(=O)Nc2ccccc2NC(=O)c2ccc(C(C)(C)OC)cc2)cc1
0 l M-1,10000 l M-1,COc1ccc(C(=O)Nc2ccccc2NC(=O)c2ccc(C(=O)C(F)(F)F)cc2)cc1
10000 l M-1,450000 l M-1,COc1ccc(C(=O)Nc2cccc(O)c2NC(=O)c2ccc(OC)cc2)cc1
40000 l M-1,1.19e+06 l M-1,COc1ccc(C(=O)Nc2ccccc2NC(=O)c2ccc(OC(C)C)cc2)cc1
30000 l M-1,710000 l M-1,COc1ccc(C(=O)Nc2ccccc2NC(=O)c2ccc(OC)cc2Cl)cc1
,420000 l M-1,COc1ccc(C(=O)Nc2ccc(Cl)cc2NC(=O)c2ccc(OC)cc2)cc1
20000 l M-1,450000 l M-1,COc1ccc(C(=O)Nc2ccc(C)cc2NC(=O)c2ccc(OC)cc2)cc1
0 l M-1,440000 l M-1,CCCOc1ccc(C(=O)Nc2ccccc2NC(=O)c2ccc(OC)cc2)cc1
0 l M-1,0 l M-1,CCCCCCOc1ccc(C(=O)Nc2ccccc2NC(=O)c2ccc(OC)cc2)cc1
10000 l M-1,820000 l M-1,COc1ccc(C(=O)Nc2ccccc2NC(=O)c2ccc(OC(C)(C)C)cc2)cc1
0 l M-1,640000 l M-1,CCOc1ccc(C(=O)Nc2ccccc2NC(=O)c2ccc(OC)cc2)cc1
20000 l M-1,1.63e+06 l M-1,COc1ccc(C(=O)Nc2ccccc2NC(=O)c2ccc(SC)cc2)cc1
20000 l M-1,320000 l M-1,COc1ccc(C(=O)Nc2ccc(C(=O)O)cc2NC(=O)c2ccc(OC)cc2)cc1

# Continued, molecule first:
Compound,K ass [1],K ass [2]
CC(C)(C)c1ccc(C(=O)Nc2ccccc2NC(=O)c2ccc(Cl)cc2)cc1,50000 l M-1,2.92e+06 l M-1
CC(C)(C)c1ccc(C(=O)Nc2ccccc2NC(=O)c2ccccc2)cc1,70000 l M-1,380000 l M-1
CC(C)(C)c1ccc(C(=O)Nc2ccccc2NC(=O)c2ccc(OC(F)(F)F)cc2)cc1,0 l M-1,0 l M-1
Cc1ccc(C(=O)Nc2ccccc2NC(=O)c2ccc(C(C)(C)C)cc2)cc1,0 l M-1,280000 l M-1
COc1ccc(C(=O)Nc2ccc(NS(C)(=O)=O)cc2NC(=O)c2ccc(C(C)(C)C)cc2)cc1,110000 l M-1,7.65e+06 l M-1
COc1ccc(C(=O)Nc2cc(C(=O)O)ccc2NC(=O)c2ccc(C(C)(C)C)cc2)cc1,80000 l M-1,3.99e+06 l M-1
COc1ccc(C(=O)Nc2ccc(C(=O)O)cc2NC(=O)c2ccc(C(C)(C)C)cc2)cc1,70000 l M-1,1.28e+07 l M-1
C=Cc1cccc(C(=O)Nc2ccccc2NC(=O)c2ccc(C(C)(C)C)cc2)c1,0 l M-1,560000 l M-1
CCc1ccc(C(=O)Nc2ccccc2NC(=O)c2ccc(C(C)(C)C)cc2)cc1,0 l M-1,10000 l M-1
COc1ccc(C(=O)Nc2cc(NS(C)(=O)=O)ccc2NC(=O)c2ccc(C(C)(C)C)cc2)cc1,130000 l M-1,1.3e+07 l M-1
COc1ccc(C(=O)Nc2ccc(O)cc2NC(=O)c2ccc(C(C)(C)C)cc2)cc1,40000 l M-1,
CC(C)(C)c1ccc(C(=O)Nc2ccccc2NC(=O)c2cccc(F)c2)cc1,0 l M-1,400000 l M-1
COc1ccc(C(=O)Nc2cccc(NC(=O)c3ccc(OC)cc3)c2)cc1,0 l M-1,0 l M-1
COc1cccc(C(=O)Nc2ccccc2NC(=O)c2ccc(C(C)(C)C)cc2)c1,0 l M-1,20000 l M-1
COc1ccc(C(=O)Nc2ccc(O)cc2NC(=O)c2ccc(N(C)C)cc2)cc1,50000 l M-1,2.55e+07 l M-1
COc1ccc(C(=O)Nc2cc(O)ccc2NC(=O)c2ccc(C(C)(C)C)cc2)cc1,50000 l M-1,3.56e+06 l M-1
COc1ccc(C(=O)N(C)c2ccccc2N(C)C(=O)c2ccc(OC)cc2)cc1,0 l M-1,0 l M-1
COc1ccc(C(=O)Nc2c(OC)ccc(OC)c2NC(=O)c2ccc(OC)cc2)cc1,10000 l M-1,770000 l M-1
C=Cc1ccc(C(=O)Nc2ccccc2NC(=O)c2ccc(C(C)(C)C)cc2)cc1,10000 l M-1,3.05e+06 l M-1
CC(C)(C)c1ccc(C(=O)Nc2ccccc2NC(=O)c2ccc(F)cc2)cc1,0 l M-1,510000 l M-1
